Laboratory results as given in ChEMBL document CHEMBL1817625, “Synthesis of pheophorbide-a conjugates with anticancer drugs as potential cancer diagnostic and therapeutic agents” (Bioorg Med Chem, 2011).
The source made the active and inactive calls. The rule behind the calls is not given here.

Experiments:
MCF7 = assay: Cytotoxicity against human MCF7 cells assessed as inhibition of cell growth at 10 uM after 3 days by SRB assay; assay type: functional, cell-based
Procedure, shortened: (§1)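 Cells were kept at 37 °C in 5% CO2, HeLa in DMEM and MCF7 in RPMI 1640, each with 10% FBS. They were seeded at 50,000 cells/mL in 96-well plates, exposed to 10 µM compound for 3 days, then fixed in the cold for 1 h. Staining was SRB for 1 h at room temperature with 1% acetic acid washes. Bound dye was released in 10 mM Tris and read at 515 nm. Values are means of four duplicated samples, as a percentage of solvent-treated control.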

HeLa [1] = assay: Cytotoxicity against human HeLa cells assessed as inhibition of cell growth at 10 uM after 3 days by SRB assay; assay type: functional, cell-based; procedure, shortened: as §1
YD-10B = assay: Cytotoxicity against human YD-10B cells assessed as inhibition of cell growth at 10 uM after 3 days by SRB assay; assay type: functional, cell-based
Procedure, shortened: (§2)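 Cultures were kept in DMEM with 10% FBS and antibiotic–antimycotic at 37 °C, 5% CO2, and detached with trypsin/EDTA. Cells were plated at 50,000 cells/mL and treated with 10 µM compound for 3 days. SRB staining: 1 h cold fixation, 1 h room-temperature stain, 1% acetic acid washes, 10 mM Tris release. A515 was read; the mean of four duplicates was given as % of solvent-treated control.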

KB = assay: Cytotoxicity against human KB cells assessed as inhibition of cell growth at 10 uM after 3 days by SRB assay; assay type: functional, cell-based
Procedure, shortened: (§3)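 Cells were grown in RPMI 1640 with 10% FBS and antibiotic–antimycotic at 37 °C, 5% CO2, and trypsin/EDTA-detached. They were seeded at 50,000 cells/mL and exposed to 10 µM compound for 3 days. For SRB staining, cells were fixed cold for 1 h, stained 1 h at room temperature, washed with 1% acetic acid and solubilized in 10 mM Tris. A515 was read; means of four duplicates were expressed as % of solvent-treated control.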

HeLa [2] = assay: Cellular uptake in human HeLa cells at 10 uM after 48 hrs by confocal microscopic analysis; assay type: ADME, cell-based
Procedure, shortened: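 HeLa cells were seeded in slide dishes in RPMI 1640 overnight. They were then exposed to 10 µM compound in complete medium for 48 h under 95% air/5% CO2 and washed three times with PBS. Confocal imaging used 440 nm excitation, collecting 575–600 nm emission (doxorubicin channel) and 655–755 nm emission (pheophorbide-a channel).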

U-87MG ATCC = assay: Cytotoxicity against human U87MG cells assessed as inhibition of cell growth at 10 uM after 3 days by SRB assay; assay type: functional, cell-based; procedure, shortened: as §3
PC-3 = assay: Cytotoxicity against human PC3 cells assessed as inhibition of cell growth at 10 uM after 3 days by SRB assay; assay type: functional, cell-based; procedure, shortened: as §3
HCT-116 = assay: Cytotoxicity against human HCT116 cells assessed as inhibition of cell growth at 10 uM after 3 days by SRB assay; assay type: functional, cell-based; procedure, shortened: as §3
SK-OV-3 = assay: Cytotoxicity against human SKOV3 cells assessed as inhibition of cell growth at 10 uM after 3 days by SRB assay; assay type: functional, cell-based; procedure, shortened: as §3
A549 = assay: Cytotoxicity against human A549 cells assessed as inhibition of cell growth at 10 uM after 3 days by SRB assay; assay type: functional, cell-based; procedure, shortened: as §2
AT84 = assay: Cytotoxicity against mouse AT84 cells assessed as inhibition of cell growth at 10 uM after 3 days by SRB assay; assay type: functional, cell-based; procedure, shortened: as §3
HepG2 = assay: Cytotoxicity against human HepG2 cells assessed as inhibition of cell growth at 10 uM after 3 days by SRB assay; assay type: functional, cell-based; procedure, shortened: as §2

| Compound | growth inhibition (GI) (MCF7) | growth inhibition (GI) (HeLa [1]) | growth inhibition (GI) (YD-10B) | growth inhibition (GI) (KB) | Drug uptake (HeLa [2]) | growth inhibition (GI) (U-87MG ATCC) | growth inhibition (GI) (PC-3) | growth inhibition (GI) (HCT-116) | growth inhibition (GI) (SK-OV-3) | growth inhibition (GI) (A549) | growth inhibition (GI) (AT84) | growth inhibition (GI) (HepG2) |
| --- | --- | --- | --- | --- | --- | --- | --- | --- | --- | --- | --- | --- |
| C=Cc1c(C)c2cc3nc(c4c5[nH]c(cc6nc(cc1[nH]2)C(C)=C6CC)c(C)c5C(=O)[C@@H]4C(=O)OC)[C@@H](CCC(=O)O[C@@H](C(=O)O[C@H]1C[C@@]2(O)[C@@H](OC(=O)c4ccccc4)[C@@H]4[C@]5(OC(C)=O)CO[C@@H]5C[C@H](O)[C@@]4(C)C(=O)[C@H](OC(C)=O)C(=C1C)C2(C)C)[C@@H](NC(=O)c1ccccc1)c1ccccc1)[C@@H]3C | Active | Active | Active | Active | – | – | – | – | – | – | – | – |
| COc1cccc2c1C(=O)c1c(O)c3c(c(O)c1C2=O)C[C@@](O)(C(=O)CO)C[C@@H]3O[C@H]1C[C@H](N)[C@H](O)[C@H](C)O1 [DOXORUBICIN] | – | – | – | – | Active | – | – | – | – | – | – | – |
| C=Cc1c(C)c2cc3nc(c4c5[nH]c(cc6nc(cc1[nH]2)C(C)=C6CC)c(C)c5C(=O)[C@@H]4C(=O)OC)[C@@H](CCC(=O)Nc1ccc(COC(=O)N[C@@H]2C[C@@H](O[C@H]4C[C@](O)(C(=O)CO)Cc5c(O)c6c(c(O)c54)C(=O)c4c(OC)cccc4C6=O)O[C@H](C)[C@@H]2O)cc1)[C@@H]3C | Active | Active | Active | Active | Active | Active | Active | Active | Active | Active | Active | Active |
| C=Cc1c(C)c2cc3nc(c4c5[nH]c(cc6nc(cc1[nH]2)C(C)=C6CC)c(C)c5C(=O)[C@@H]4C(=O)OC)[C@@H](CCC(=O)N[C@@H]1C[C@@H](O[C@H]2C[C@](O)(C(=O)CO)Cc4c(O)c5c(c(O)c42)C(=O)c2c(OC)cccc2C5=O)O[C@H](C)[C@@H]1O)[C@@H]3C | Active | Active | – | – | Active | Active | – | – | – | – | Active | – |
| C=Cc1c(C)c2cc3nc(c4c5[nH]c(cc6nc(cc1[nH]2)C(C)=C6CC)c(C)c5C(=O)[C@@H]4C(=O)OC)[C@@H](CCC(=O)O)[C@@H]3C [PHEOPHORBIDE A] | – | – | – | – | Active | – | – | – | – | – | – | – |
| C=Cc1c(C)c2cc3nc(c4c5[nH]c(cc6nc(cc1[nH]2)C(C)=C6CC)c(C)c5C(=O)[C@@H]4C(=O)OC)[C@@H](CCC(=O)Oc1ccccc1/C=C/C(=O)N[C@@H]1C[C@@H](O[C@H]2C[C@](O)(C(=O)CO)Cc4c(O)c5c(c(O)c42)C(=O)c2c(OC)cccc2C5=O)O[C@H](C)[C@@H]1O)[C@@H]3C | Active | Active | Active | Active | Active | Active | Active | Active | Active | Active | Active | Active |
